Key:
[1] = Therapeutic index (ratio of CT5 to ED50).; conditions: for selectivity ratio: read-out: TI
[2] = test system: Human immunodeficiency virus 1; experiment: Inhibition of HIV replication by 50%.; type: functional; conditions: read-out: ED50 (the source's name)
[3] = test system: Human immunodeficiency virus 1; experiment: Inhibition of 50% of the integrase-mediated catalysis of the Y-oligo substrate with 95% confidence interval; type: functional
MT2 = experiment: Inhibition of MT-2 cell growth by 5% or less over a 72 hr time period.; type: functional, Homo sapiens
Procedure, shortened: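 Compounds dissolved in water, 95% ethanol or ethanol/DMSO, diluted in growth medium, filter-sterilized, 2-fold serial dilutions in triplicate. MT-2 cells (2 × 10^5) exposed 72 h at 37 °C; viability by neutral red dye uptake. CT5 = 5% growth inhibition (within 1 SD of untreated controls), taken from linear part of dose-response curve; reported as greater than top concentration when not reachable.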

[4] = test system: Human immunodeficiency virus 1; experiment: Inhibition of 50% of the integrase-mediated catalysis of the V1/V2 substrate with 95% confidence interval; type: functional
[5] = test system: Human immunodeficiency virus 1; experiment: Inhibition of 50% of the integrase-mediated catalysis of the V1/V2 substrate; type: functional
[6] = test system: Human immunodeficiency virus 1; experiment: Inhibition of 50% of the integrase-mediated catalysis of the Y-oligo substrate; type: functional

Row | SMILES | selectivity ratio [1] | EC50 [2] [µM] | IC50 ([3]; Human immunodeficiency virus 1) [µM] | CT5 (MT2) [µM] | IC50 ([4]; Human immunodeficiency virus 1) [µM] | EC50 ([2]; Human immunodeficiency virus 1) [µM] | TI [1] | IC50 [5] [µM] | IC50 [6] [µM] | IC50 [3] [µM] | IC50 [4] [µM]
1 | O=C(/C=C\c1ccc(O)c(O)c1)NC(COC(=O)/C=C/c1ccc(O)c(O)c1)C(=O)O (stereo not drawn) | 16 | 2.5 | 0.12 | 39 | 0.33 |  |  |  |  |  | 
2 | CC(CCC(=O)O)C1CC[C@H]2[C@@H]3[C@H](OC(=O)/C=C/c4ccc(O)c(O)c4)CC4C[C@H](OC(=O)/C=C/c5ccc(O)c(O)c5)CC[C@]4(C)[C@H]3C[C@H](OC(=O)/C=C/c3ccc(O)c(O)c3)[C@]12C (stereo partly drawn) | < 1 |  | 0.75 | 11.4 | 0.97 | > 140 |  |  |  |  | 
3 | CCN(CC)C(=O)C(Cc1ccc(O)c(O)c1)C(Cc1ccc(O)c(O)c1)C(=O)O (stereo not drawn) | 0.5 |  | 5.27 | 93 | > 10 | 186 |  |  |  |  | 
4 | CC(CCC(=O)O)C1CC[C@H]2[C@@H]3CCC4C[C@H](OC(=O)/C=C/c5ccc(O)c(O)c5)CC[C@]4(C)[C@H]3C[C@H](OC(=O)/C=C/c3ccc(O)c(O)c3)[C@]12C (stereo partly drawn) | < 1 |  | 1.97 | 6.4 |  | > 17 |  |  |  |  | 
5 | O=C(/C=C\c1ccc(O)c(O)c1)NC(CNC(=O)/C=C/c1ccc(O)c(O)c1)C(=O)O (stereo not drawn) | 1 |  | 0.57 | 35 | 0.83 | 35 |  |  |  |  | 
6 | CC(=O)Oc1ccc(/C=C/C(=O)OC(C(=O)O)C(OC(=O)/C=C/c2ccc(OC(C)=O)c(OC(C)=O)c2)C(=O)O)cc1OC(C)=O (stereo not drawn) | 4.5 |  | 15.7 | 18.6 | > 10 | 4 |  |  |  |  | 
7 | O=C(O)C(Cc1ccc(O)c(O)c1)C(Cc1ccc(O)c(O)c1)C(=O)O (stereo in doubt; 24b) |  | 1.9 | 2.78 | 71 | 0.44 |  | 37 |  |  |  | 
8 | O=C(/C=C/c1ccc(O)c(O)c1)NCC(OC(=O)/C=C\c1ccc(O)c(O)c1)C(=O)O (stereo not drawn) | 88 |  | 0.19 | 175 | 0.37 | 2 |  |  |  |  | 
9 | CCCCCCCCCCNC(=O)C(Cc1ccc(O)c(O)c1)C(Cc1ccc(O)c(O)c1)C(=O)O (stereo not drawn) | < 1 |  | > 10 | 34 | > 10 | > 37 |  |  |  |  | 
10 | O=C(OC(C(=O)O)C(OC(=O)c1ccsc1)C(=O)O)c1ccsc1 (stereo not drawn) | < 1 |  |  | 100 |  | > 95 |  | > 10 | > 10 |  | 
11 | O=C(O)C(O)C(O)C(=O)O (stereo not drawn) | < 1 |  |  | >1000 |  | > 1000 |  | > 25 | > 25 |  | 
12 | NC(=O)C(Cc1ccc(O)c(O)c1)C(Cc1ccc(O)c(O)c1)C(=O)O (stereo not drawn) | 2.5 |  | 2.84 | 123 | > 10 | 49 |  |  |  |  | 
13 | O=C(O)C(=C\c1ccc(O)c(O)c1)/C(=C/c1ccc(O)c(O)c1)C(=O)O | 12 |  | 2.19 | 55 | 0.83 | 4.4 |  |  |  |  | 
14 | O=C(O)C(Cc1ccc(O)c(O)c1)C(Cc1ccc(O)c(O)c1)C(=O)O (stereo in doubt; 23b) |  | 12.6 |  | 76 |  |  | 6 |  |  | 4.32 | 0.23
15 | O=C(OC(C(=O)O)C(OC(=O)c1cccs1)C(=O)O)c1cccs1 (stereo not drawn) | < 1 |  |  | >190 |  | > 190 |  | > 10 | > 10 |  | 
16 | O=C(/C=C/c1ccc(O)c(O)c1)Nc1cc(NC(=O)/C=C/c2ccc(O)c(O)c2)cc(C(=O)O)c1 | 10 |  | 0.73 | 47 |  | 4.6 |  |  |  |  | 
